{
  "source": "ChEMBL document CHEMBL4002591",
  "about": "(J Med Chem, 2017)",
  "key": {"[1]": {"target": "Poly [ADP-ribose] polymerase 1 (Homo sapiens, UniProt P09874)", "sequence (P09874 whole entry)": "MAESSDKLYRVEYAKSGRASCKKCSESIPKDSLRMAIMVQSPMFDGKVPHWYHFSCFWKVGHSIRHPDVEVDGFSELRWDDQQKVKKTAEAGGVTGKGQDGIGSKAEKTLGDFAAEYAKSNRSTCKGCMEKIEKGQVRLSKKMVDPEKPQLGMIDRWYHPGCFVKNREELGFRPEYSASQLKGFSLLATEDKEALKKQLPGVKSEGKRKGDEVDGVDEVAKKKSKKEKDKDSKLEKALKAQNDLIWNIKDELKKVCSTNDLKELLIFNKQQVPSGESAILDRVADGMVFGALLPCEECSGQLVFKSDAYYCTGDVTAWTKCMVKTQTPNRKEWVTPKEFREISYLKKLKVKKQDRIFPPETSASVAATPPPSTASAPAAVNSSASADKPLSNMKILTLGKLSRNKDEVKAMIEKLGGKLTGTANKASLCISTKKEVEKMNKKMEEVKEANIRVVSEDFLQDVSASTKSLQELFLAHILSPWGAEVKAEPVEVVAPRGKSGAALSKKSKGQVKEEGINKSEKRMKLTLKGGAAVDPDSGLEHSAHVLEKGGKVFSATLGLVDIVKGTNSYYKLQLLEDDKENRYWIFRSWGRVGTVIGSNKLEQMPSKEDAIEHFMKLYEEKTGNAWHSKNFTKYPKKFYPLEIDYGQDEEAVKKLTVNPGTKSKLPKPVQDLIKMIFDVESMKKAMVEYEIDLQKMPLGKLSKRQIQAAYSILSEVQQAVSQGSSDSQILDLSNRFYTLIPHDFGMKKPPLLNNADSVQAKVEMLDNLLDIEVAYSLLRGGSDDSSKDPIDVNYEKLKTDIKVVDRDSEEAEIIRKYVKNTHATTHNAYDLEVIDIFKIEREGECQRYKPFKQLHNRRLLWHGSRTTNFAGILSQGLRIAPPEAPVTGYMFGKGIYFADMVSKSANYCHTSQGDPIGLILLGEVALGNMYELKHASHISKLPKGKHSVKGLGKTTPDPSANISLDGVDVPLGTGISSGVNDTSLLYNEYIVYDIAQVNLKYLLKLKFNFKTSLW", "assay": "Inhibition of full length recombinant human N-terminal GST-tagged PARP1 expressed in Baculovirus infected Sf9 cells using TACS-Sapphire as substrate measured after 1 hr by colorimetric assay", "settings": "read-out: IC50"}, "[2]": {"target": "T1, Protein mono-ADP-ribosyltransferase PARP16 (Homo sapiens, UniProt Q8N5Y8)", "T1 sequence (Q8N5Y8 whole entry)": "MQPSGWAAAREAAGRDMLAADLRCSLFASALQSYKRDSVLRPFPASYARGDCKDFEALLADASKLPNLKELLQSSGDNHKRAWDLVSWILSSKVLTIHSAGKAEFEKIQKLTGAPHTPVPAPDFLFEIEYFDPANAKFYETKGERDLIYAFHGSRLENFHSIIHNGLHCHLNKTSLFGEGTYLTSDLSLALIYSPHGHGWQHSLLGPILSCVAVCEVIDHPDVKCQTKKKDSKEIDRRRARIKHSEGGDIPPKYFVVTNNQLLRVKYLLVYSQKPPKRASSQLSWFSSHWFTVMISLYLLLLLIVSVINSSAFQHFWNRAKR", "assay": "Inhibition of PARP16 (unknown origin)"}, "[3]": {"target": "T2, Poly [ADP-ribose] polymerase tankyrase-1 (Homo sapiens, UniProt O95271)", "T2 sequence (O95271 whole entry)": "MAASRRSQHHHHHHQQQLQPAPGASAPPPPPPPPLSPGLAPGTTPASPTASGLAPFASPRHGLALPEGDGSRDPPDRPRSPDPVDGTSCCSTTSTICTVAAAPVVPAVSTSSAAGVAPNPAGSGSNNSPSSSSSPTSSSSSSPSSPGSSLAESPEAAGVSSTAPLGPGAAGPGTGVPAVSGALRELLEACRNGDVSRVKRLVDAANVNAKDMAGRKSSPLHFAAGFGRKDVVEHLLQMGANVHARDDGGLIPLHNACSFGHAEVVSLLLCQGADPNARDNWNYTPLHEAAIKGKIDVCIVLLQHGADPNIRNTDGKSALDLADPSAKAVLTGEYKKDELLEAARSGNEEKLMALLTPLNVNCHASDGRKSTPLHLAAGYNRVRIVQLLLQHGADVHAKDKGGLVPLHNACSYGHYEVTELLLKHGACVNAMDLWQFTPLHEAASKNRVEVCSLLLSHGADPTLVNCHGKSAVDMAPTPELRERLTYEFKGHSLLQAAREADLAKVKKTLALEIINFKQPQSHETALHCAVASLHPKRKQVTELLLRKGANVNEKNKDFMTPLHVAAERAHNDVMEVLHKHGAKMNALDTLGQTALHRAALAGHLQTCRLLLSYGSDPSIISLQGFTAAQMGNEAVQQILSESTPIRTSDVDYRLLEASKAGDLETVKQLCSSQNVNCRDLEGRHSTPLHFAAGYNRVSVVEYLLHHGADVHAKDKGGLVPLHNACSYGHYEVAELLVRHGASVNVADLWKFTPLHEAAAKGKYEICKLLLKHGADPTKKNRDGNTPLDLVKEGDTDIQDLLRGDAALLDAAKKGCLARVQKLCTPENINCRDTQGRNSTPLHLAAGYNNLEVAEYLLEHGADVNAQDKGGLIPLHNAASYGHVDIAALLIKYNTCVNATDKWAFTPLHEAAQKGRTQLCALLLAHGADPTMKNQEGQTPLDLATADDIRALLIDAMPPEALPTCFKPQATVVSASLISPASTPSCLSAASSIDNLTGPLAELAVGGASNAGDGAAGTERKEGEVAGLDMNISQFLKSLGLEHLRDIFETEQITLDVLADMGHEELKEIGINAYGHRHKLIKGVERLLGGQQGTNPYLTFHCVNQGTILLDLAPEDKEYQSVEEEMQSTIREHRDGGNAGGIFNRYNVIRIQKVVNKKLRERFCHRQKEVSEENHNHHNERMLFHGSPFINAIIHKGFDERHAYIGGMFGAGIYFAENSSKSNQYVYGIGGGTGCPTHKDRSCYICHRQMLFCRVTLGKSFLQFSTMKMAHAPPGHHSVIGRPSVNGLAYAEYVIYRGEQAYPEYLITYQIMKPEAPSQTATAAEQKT", "assay": "Inhibition of recombinant human N-terminal GST-tagged TNKS1 (1001 to 1327 residues) expressed in baculovirus infected sf9 cells using TACS-Sapphire as substrate measured after 30 mins by colorimetric assay"}, "Mus musculus": {"organism": "Mus musculus", "assay": "Inhibition of TNKS in mouse 3T3L1 cells assessed as upregulation of GLUT4 by measuring increase in insulin-stimulated glucose uptake at 1 uM using 2-deoxy-D-[2,6-3H]glucose as substrate pretreated for 1 hr followed by insulin stimulation for 30 mins and subsequent addition of substrate measured after 5 mins by scintillation counter", "type": "cell-based", "set-up": "scale not given: the % may be the effect or the level left", "summary_of_the_method": "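3T3-L1 fibroblasts were grown in DMEM and differentiated to adipocytes with insulin, dexamethasone and isobutylmethylxanthine, then used 10-12 d later. Cells were serum-starved 2 h at 37°C and given compound for 1 h. After KRH washes (pH 7.4), cells were held 30 min with compound, with or without 100 nM insulin. 2-Deoxy-D-[2,6-³H]glucose was added for 5 min.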"}, "[4]": {"target": "Protein mono-ADP-ribosyltransferase PARP14 (Homo sapiens, UniProt Q460N5)", "sequence (Q460N5 whole entry)": "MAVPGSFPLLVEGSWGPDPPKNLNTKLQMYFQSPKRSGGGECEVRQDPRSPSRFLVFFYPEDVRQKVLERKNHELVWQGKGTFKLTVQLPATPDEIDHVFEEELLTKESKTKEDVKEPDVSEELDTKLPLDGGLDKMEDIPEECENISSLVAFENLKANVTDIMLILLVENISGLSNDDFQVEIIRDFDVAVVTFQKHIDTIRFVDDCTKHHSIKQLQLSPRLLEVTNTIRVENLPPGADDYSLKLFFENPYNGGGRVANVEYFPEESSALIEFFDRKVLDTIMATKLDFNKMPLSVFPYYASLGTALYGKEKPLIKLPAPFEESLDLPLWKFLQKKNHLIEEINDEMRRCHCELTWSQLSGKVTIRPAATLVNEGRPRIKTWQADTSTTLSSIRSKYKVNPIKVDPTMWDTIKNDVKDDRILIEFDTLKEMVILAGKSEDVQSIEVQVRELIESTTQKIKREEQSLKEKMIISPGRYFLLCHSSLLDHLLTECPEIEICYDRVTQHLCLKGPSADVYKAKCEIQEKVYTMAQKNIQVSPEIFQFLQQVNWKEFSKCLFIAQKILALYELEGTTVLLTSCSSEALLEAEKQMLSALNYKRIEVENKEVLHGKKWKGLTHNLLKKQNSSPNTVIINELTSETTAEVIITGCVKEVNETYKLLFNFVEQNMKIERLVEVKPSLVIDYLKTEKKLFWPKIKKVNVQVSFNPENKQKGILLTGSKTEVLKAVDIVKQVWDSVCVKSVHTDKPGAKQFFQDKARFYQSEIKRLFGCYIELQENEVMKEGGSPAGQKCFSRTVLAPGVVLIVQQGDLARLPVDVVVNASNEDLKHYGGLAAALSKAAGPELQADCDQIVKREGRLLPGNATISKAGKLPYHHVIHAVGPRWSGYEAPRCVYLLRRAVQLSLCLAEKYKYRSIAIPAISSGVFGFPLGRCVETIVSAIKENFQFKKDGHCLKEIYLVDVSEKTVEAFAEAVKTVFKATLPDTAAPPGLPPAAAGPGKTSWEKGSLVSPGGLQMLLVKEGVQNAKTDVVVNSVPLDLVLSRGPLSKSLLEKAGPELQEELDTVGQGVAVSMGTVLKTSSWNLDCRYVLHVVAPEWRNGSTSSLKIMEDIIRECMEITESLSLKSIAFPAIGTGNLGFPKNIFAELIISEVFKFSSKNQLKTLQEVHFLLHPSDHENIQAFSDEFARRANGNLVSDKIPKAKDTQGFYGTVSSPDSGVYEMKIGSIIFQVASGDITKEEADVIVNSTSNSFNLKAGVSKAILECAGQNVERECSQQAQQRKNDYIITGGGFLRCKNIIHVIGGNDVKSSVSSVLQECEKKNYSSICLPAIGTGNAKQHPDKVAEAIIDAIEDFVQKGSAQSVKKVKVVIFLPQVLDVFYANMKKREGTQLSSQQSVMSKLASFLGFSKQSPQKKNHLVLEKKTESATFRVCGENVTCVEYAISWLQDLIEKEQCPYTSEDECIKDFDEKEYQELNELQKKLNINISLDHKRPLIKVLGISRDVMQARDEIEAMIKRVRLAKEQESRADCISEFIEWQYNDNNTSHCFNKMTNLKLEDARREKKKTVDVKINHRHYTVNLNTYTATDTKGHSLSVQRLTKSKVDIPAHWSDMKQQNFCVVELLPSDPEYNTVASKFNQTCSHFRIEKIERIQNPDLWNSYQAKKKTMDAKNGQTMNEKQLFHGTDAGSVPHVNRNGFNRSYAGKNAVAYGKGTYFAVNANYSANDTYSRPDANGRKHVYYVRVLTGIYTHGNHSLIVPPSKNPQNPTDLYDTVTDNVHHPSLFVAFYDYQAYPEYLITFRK", "assay": "Inhibition of PARP14 (unknown origin)"}, "[5]": {"target": "Protein mono-ADP-ribosyltransferase PARP4 (Homo sapiens, UniProt Q9UKK3)", "sequence (Q9UKK3 whole entry)": "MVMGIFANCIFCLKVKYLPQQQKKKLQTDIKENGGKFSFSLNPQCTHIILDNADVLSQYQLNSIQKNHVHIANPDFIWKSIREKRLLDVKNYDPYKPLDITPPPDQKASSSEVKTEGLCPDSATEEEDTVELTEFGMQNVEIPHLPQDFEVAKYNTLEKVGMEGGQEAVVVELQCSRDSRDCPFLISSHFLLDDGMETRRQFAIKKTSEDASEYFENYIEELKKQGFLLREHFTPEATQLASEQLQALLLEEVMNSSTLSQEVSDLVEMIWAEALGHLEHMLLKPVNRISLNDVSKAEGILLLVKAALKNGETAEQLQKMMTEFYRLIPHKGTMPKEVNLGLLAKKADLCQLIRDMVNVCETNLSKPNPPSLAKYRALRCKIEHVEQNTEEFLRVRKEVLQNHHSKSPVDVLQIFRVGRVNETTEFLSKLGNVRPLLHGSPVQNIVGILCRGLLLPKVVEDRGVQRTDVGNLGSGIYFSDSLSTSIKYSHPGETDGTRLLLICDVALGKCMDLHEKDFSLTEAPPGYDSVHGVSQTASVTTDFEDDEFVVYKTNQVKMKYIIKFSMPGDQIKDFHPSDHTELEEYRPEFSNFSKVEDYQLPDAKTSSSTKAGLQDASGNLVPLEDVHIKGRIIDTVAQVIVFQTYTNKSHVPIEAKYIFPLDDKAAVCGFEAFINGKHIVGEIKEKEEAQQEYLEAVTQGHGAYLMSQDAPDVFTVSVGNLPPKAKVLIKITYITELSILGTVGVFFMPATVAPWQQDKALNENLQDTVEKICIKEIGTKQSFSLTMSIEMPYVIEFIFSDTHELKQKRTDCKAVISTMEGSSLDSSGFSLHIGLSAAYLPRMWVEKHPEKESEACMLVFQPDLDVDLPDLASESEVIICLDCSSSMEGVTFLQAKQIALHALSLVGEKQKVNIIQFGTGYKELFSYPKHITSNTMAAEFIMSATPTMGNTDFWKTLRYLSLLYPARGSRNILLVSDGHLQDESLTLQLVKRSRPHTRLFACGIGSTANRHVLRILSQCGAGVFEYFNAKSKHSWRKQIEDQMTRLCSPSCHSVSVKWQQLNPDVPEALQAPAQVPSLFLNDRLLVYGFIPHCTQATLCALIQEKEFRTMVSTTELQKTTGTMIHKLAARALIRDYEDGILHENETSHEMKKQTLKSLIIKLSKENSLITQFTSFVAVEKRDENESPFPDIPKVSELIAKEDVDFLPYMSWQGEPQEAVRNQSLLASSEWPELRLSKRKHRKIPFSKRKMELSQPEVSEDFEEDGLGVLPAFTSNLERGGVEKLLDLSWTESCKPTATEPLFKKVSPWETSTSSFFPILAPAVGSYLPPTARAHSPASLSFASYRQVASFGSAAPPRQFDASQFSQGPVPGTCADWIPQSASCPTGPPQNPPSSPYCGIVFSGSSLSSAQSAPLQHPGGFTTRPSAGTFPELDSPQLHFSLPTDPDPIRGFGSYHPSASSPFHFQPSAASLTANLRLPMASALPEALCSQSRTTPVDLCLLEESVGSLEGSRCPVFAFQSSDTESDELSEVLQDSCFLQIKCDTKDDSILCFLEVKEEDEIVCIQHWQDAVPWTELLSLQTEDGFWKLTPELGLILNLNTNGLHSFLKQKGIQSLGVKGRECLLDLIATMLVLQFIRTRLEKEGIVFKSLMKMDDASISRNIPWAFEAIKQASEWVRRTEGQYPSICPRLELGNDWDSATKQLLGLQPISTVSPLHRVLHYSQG", "assay": "Inhibition of PARP4 (unknown origin)"}, "DLD-1": {"tested_on": "DLD-1", "assay": "Anti-proliferative activity against human DLD1 cells assessed as inhibition of colony formation at 1 uM measured after 18 days under normal serum condition by trypan blue staining based light microscopic analysis", "type": "functional, cell-based", "summary_of_the_method": "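DLD-1 colony-forming assay under normal serum: 1000 cells/well, with 1.0 µM or 100 nM compound, or a 1% DMSO (v/v) vehicle control. Colonies were counted, n = 3.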"}},
  "note": "The source made the active and inactive calls. No cut-off for these calls is given here.",
  "data": [
    {"smiles": "Cc1cccc2c(=O)[nH]c(CCC(=O)Nc3ccc(C(=O)Nc4cccc5cccnc45)cc3)nc12", "values": [
      {"measurement": "IC50", "setting": "[1]", "result": 6.5, "unit": "µM"},
      {"measurement": "IC50", "setting": "[2]", "result": "> 100", "unit": "µM"},
      {"measurement": "IC50", "setting": "[3]", "result": 0.0051, "unit": "µM"},
      {"measurement": "Activity", "setting": "Mus musculus", "result": 20, "unit": "%"},
      {"measurement": "IC50", "setting": "[4]", "result": "> 100", "unit": "µM"},
      {"measurement": "IC50", "setting": "[5]", "result": 65, "unit": "µM"},
      {"measurement": "inhibition", "setting": "DLD-1", "result": "Active"}
    ]},
    {"smiles": "O=C(CCc1nc2ccccc2c(=O)[nH]1)Nc1ccc(C(=O)Nc2cccc3cccnc23)cc1", "values": [
      {"measurement": "IC50", "setting": "[1]", "result": 8.2, "unit": "µM"},
      {"measurement": "IC50", "setting": "[2]", "result": "> 100", "unit": "µM"},
      {"measurement": "IC50", "setting": "[3]", "result": 0.0091, "unit": "µM"},
      {"measurement": "Activity", "setting": "Mus musculus", "result": 20, "unit": "%"},
      {"measurement": "IC50", "setting": "[4]", "result": "> 100", "unit": "µM"},
      {"measurement": "IC50", "setting": "[5]", "result": 69, "unit": "µM"},
      {"measurement": "inhibition", "setting": "DLD-1", "result": "Active"}
    ]}
  ]
}
